From ChEMBL document CHEMBL1131113, “Design and synthesis of [2-(8,9-dioxo-2,6-diazabicyclo[5.2.0]non-1(7)-en-2-yl)-ethyl]phosphonic acid (EAA-090), a potent N-methyl-D-aspartate antagonist, via the use of 3-cyclobutene-1,2-dione as an achiral alpha-amino acid bioisostere” (J Med Chem, 1998) come the findings set out here.

In one assay the test system is Mus musculus. As to the kind of experiment: Effective dose against NMDA-induced lethality in mice on ip administration. Type of assay: functional.
Assay [1] has as its target Glutamate NMDA receptor. The experiment in a line: Displacement of [3H]CPP from rat brain synaptic membrane N-methyl-D-aspartate glutamate receptor. A digest of the protocol:
(§1)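 Crude synaptic membranes, thawed, washed once in Tris-HCl, resuspended at 0.3–0.5 mg protein/mL (Lowry). Affinity from displacement of [3H]CPP binding per Murphy's method.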
A general note: Loss of bound radioactivity is the signal in a displacement assay; it reports binding, not function.

Assay [2] deals with Glutamate NMDA receptor. As to the kind of experiment: Tested in vitro for antagonistic activity at N-methyl-D-aspartate glutamate receptor by measuring displacement of [3H]TCP from crude synaptic membrane preparations obtained from rat brain. It counts as functional. A digest of the protocol:
(§2)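 Same membranes incubated in triplicate 60 min at 25 °C with 2.5 nM [3H]TCP, 3 μM L-glutamate, 1 μM glycine, test drug. Nonspecific binding defined with 100 μM MK-801. Vacuum filtration on 0.1% PEI-pretreated filters, ice-cold buffer rinses, scintillation counting. IC50 with 95% confidence limits by nonlinear logistic regression over 5–10 concentrations.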

For another assay, the species on record is Rattus norvegicus. The experiment in a line: Effect on infarct volume in the rat was determined by rat permanent focal ischemia model. Type of assay: functional. The gist of the method: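 Male Fisher-344 rats (290–310 g) under 2–4% isoflurane. Right common carotid occluded and distal MCA electrocoagulated transcranially, body temperature 37 ± 1 °C. Single iv bolus via tail vein (1 mL/kg, 10 mg/kg in 0.9% NaCl) 5 min post-occlusion. At 24 h, cresyl violet-stained 20 μm frozen sections at 400-μm intervals; infarct volume by image analysis; mean ± SE.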

Assay [3] concerns the target T1, Glutamate NMDA receptor (Rattus norvegicus) (UniProt P35439+Q00959+Q00960+Q00961+Q62645+Q8VHN2+Q9R1M7). As to the kind of experiment: Tested in vitro at 10000 nM for binding affinity at N-methyl-D-aspartate glutamate receptor by measuring displacement of [3H]CPP from crude synaptic membrane preparations obtained from rat brain. A digest of the protocol:
as §1

The target of assay [4] is T1, Glutamate NMDA receptor (Rattus norvegicus). As to the kind of experiment: Tested in vitro at 100 uM for antagonistic activity at N-methyl-D-aspartate glutamate receptor by measuring displacement of [3H]TCP from crude synaptic membrane preparations obtained from rat brain. Type of assay: functional. A digest of the protocol: as §2

In general, ED50 refers to the dose that gives a 50% effect, or the effect in half of the subjects. In general, IC50 refers to the point on the concentration scale where inhibition reaches its midpoint. Low values mean greater potency in that assay, high ones weaker potency in that assay. Turning to `O=C1C2=NCCCN(Cc3nn[nH]n3)C2=C1O`, the ED50 in the assay with Mus musculus was greater than 10 mg/kg. Moreover, the IC50 at Glutamate NMDA receptor [1] is 38 nM; on Glutamate NMDA receptor [2], 18000 nM.
Taken in the same sequence, the figures for `O=C1C2=NCCCN(C/C=C/P(=O)(O)O)C2=C1O` were greater than 5 mg/kg, greater than 10000 nM and greater than 100000 nM.
Taken in the same sequence, the figures for `O=C1C2=NCC(O)CN(CCP(=O)(O)O)C2=C1O` (configuration not stated) were 1.8 mg/kg, 19 nM and 10000 nM.
With `Nc1c(NCCP(=O)(O)O)c(=O)c1=O`, in the assay with Mus musculus, it took a dose of 29 mg/kg to reach the 50% effect level (ED50).
For the compound `O=c1c2c(c1=O)N(CCP(=O)(O)O)CCCN2` [PERZINFOTEL], in the assay with Mus musculus, the ED50 came out at 2.1 mg/kg. Further, the half-maximal inhibitory concentration (IC50) on Glutamate NMDA receptor [1] was found to be 30 nM; at Glutamate NMDA receptor [2] it was 7600 nM. Moreover, the Infarct volume in the assay filed under Rattus norvegicus amounted to 43.2 mm**3.
In general, inhibition refers to the percentage by which the read-out fell short of the control. In the case of `O=C1C2=NCCCN(CCc3nnn[nH]3)C2=C1O`, in the assay on Mus musculus, the ED50 is greater than 5 mg/kg. In addition, the inhibition in assay [3] was found to be 41%. The IC50 at Glutamate NMDA receptor [2] was greater than 100000 nM.
For the compound `O=C1C(O)=C2/C1=N\CCCCN2CCP(=O)(O)O`, the ED50 in the assay on Mus musculus was greater than 3 mg/kg. For the same compound, the IC50 on Glutamate NMDA receptor [1] turned out to be 49 nM; on Glutamate NMDA receptor [2], 36000 nM.
`O=C1C2=NCCCN(CCCP(=O)(O)O)C2=C1O` showed an ED50 with Mus musculus greater than 10 mg/kg. For the same compound, the figures for the IC50 on Glutamate NMDA receptor [1] and on Glutamate NMDA receptor [2] were greater than 1000 nM and greater than 100000 nM, respectively.
Taken in the same sequence, the figures for `O=C1C2=NCCN(CCP(=O)(O)O)C2=C1O` were 6.1 mg/kg, 92 nM and 29000 nM.
In the case of `O=C([O-])CN1CCCN=C2C(=O)C(O)=C21.[Na+]`, the ED50 in the assay with Mus musculus was greater than 20 mg/kg. Besides, the inhibition in assay [4] amounted to 64%. At Glutamate NMDA receptor [1], this compound gave an IC50 of 550 nM.
`O=C(O)[C@@H]1C[C@H](CP(=O)(O)O)CCN1` (single isomer, unassigned) [SELFOTEL] gave an ED50 in the assay with Mus musculus of 1.5 mg/kg. In addition, the IC50 at Glutamate NMDA receptor [2] was found to be 22000 nM.
With `O=C([O-])CCN1CCCN=C2C(=O)C(O)=C21.[Na+]`, the ED50 in the assay on Mus musculus is greater than 20 mg/kg. The inhibition in assay [4] was 53%. The same compound had an IC50 on Glutamate NMDA receptor [1] of 340 nM.
`CC1(C)CN=C2C(=O)C(O)=C2N(CCP(=O)(O)O)C1` registered an ED50 in the assay with Mus musculus of 22 mg/kg. In addition, the inhibition in assay [4] worked out at 59%. In addition, the IC50 at Glutamate NMDA receptor [1] was determined as 280 nM.
